Columns and labels:
P2X purinoceptor 7 [1] = target: T1, P2X purinoceptor 7 (Rattus norvegicus, UniProt Q64663); test: Displacement of [3H]-A-804598 from rat P2X7 receptor expressed in HEK293 cell membrane by in vitro binding assay; assay type: cell membranes
T1 sequence (Q64663 whole entry): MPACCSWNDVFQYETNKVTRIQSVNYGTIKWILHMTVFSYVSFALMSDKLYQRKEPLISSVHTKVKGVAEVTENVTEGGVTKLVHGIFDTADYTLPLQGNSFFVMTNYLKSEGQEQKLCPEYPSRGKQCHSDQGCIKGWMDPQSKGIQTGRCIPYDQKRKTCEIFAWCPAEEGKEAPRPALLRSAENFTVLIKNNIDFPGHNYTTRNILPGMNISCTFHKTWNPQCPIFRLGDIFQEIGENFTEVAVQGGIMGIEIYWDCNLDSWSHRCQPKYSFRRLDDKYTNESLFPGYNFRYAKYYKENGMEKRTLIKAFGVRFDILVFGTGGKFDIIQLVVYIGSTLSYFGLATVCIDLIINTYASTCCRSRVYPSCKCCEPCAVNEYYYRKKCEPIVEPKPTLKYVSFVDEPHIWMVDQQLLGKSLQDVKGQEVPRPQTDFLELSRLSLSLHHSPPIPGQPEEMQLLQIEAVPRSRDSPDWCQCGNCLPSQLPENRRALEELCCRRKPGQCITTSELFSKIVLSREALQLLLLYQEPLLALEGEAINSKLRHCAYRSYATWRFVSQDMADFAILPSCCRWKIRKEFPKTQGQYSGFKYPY

[2] = Efflux ratio of permeability across basolateral to apical side over apical to basolateral side in MDCK2-MDR1 cells; assay type: ADME, cell-based, Canis lupus familiaris; details: dog, MDCK-MDR1
Procedure, shortened: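 MDR1-MDCK monolayers; permeability measured in both A-to-B and B-to-A directions, in triplicate. Efflux ratio taken as B:A over A:B permeation.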

P2X purinoceptor 7 [3] = target: T2, P2X purinoceptor 7 (Mus musculus, UniProt Q9Z1M0); test: Displacement of [3H]-A-804598 from mouse P2X7 receptor expressed in HEK293 cell membrane by in vitro binding assay; assay type: cell membranes
T2 sequence (Q9Z1M0 whole entry): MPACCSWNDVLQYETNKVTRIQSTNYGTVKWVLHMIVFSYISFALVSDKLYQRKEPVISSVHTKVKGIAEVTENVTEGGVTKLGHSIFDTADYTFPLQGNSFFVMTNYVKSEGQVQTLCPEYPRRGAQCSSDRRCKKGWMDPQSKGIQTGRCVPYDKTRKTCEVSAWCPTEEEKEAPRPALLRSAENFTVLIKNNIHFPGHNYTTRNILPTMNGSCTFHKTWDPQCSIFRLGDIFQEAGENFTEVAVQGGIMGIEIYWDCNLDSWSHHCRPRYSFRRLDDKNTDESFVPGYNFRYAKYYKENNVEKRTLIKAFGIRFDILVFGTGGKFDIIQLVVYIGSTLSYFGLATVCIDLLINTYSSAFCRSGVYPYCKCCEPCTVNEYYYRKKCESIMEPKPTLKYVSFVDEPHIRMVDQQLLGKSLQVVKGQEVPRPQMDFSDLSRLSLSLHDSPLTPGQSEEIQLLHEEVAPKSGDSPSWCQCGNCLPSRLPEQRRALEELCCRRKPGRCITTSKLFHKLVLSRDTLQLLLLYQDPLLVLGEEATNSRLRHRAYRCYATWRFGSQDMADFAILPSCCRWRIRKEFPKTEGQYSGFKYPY

P2X purinoceptor 7 [4] = target: T3, P2X purinoceptor 7 (Homo sapiens, UniProt Q99572); test: Antagonist activity at human P2X7 receptor expressed in HEK293 cells assessed as inhibition of BzATP-induced calcium-flux measured after 60 mins by FLIPR analysis; assay type: cell-based
T3 sequence (Q99572 whole entry): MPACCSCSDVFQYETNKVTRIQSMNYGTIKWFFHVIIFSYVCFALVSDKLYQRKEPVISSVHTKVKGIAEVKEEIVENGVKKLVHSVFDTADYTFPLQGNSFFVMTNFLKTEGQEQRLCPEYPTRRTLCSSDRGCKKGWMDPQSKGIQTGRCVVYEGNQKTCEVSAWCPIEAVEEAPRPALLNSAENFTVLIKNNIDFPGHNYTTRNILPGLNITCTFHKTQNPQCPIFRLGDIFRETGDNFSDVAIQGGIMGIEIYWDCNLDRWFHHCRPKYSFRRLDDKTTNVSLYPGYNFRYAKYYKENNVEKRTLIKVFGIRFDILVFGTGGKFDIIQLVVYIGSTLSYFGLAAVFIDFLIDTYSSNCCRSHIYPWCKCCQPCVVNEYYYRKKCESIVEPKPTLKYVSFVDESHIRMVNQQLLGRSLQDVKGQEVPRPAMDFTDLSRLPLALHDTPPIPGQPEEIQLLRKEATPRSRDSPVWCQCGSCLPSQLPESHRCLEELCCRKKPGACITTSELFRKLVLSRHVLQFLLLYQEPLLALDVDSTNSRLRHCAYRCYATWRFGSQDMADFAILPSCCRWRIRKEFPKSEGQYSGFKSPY

in vitro [5] = details: human, liver microsomes
P2X purinoceptor 7 [6] = target: T3, P2X purinoceptor 7; test: Displacement of [3H]-A-804598 from human P2X7 receptor expressed in HEK293 cell membrane by in vitro binding assay; assay type: cell membranes
THP-1 = test: Antiinflammatory activity against human THP-1 cells assessed as reduction in LPS and BzATP-induced IL-1beta release measured after 50 mins by microplate reader; assay type: functional, cell-based; details: THP-1, 50 min
Procedure, shortened: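 THP-1 cells were differentiated with IFN-γ 10 ng/mL for 48 h and primed with LPS (100 ng/mL final) for 3.5 h at 10k cells/well. Compound was added for 20 min, then BzATP (1 mM final) for 30 min at 37 °C. Supernatant IL-1β was read by human AlphaLISA.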

P2X purinoceptor 7 [7] = target: T2, P2X purinoceptor 7; test: Antagonist activity at mouse P2X7 receptor expressed in HEK293 cells assessed as inhibition of BzATP-induced calcium-flux measured after 60 mins by FLIPR analysis; assay type: cell-based
Procedure, shortened: (§1)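 Stable rat or mouse P2X7 HEK293 cells in HBSS/20 mM HEPES/2.5 mM probenecid/0.05% BSA, pH 7.4, were loaded with Fluo-4 NW (37 °C 30 min, RT 30 min). After 30 min at RT, calcium fluorescence was read by FLIPR; n ≥ 3.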

[8] = Apparent permeability across apical to basolateral side in MDCK-MDR1 cells by LC-MS/MS analysis; details: dog
P2X purinoceptor 7 [9] = target: T1, P2X purinoceptor 7; test: Antagonist activity at rat P2X7 receptor expressed in HEK293 cells assessed as inhibition of BzATP-induced calcium-flux measured after 60 mins by FLIPR analysis; assay type: cell-based; procedure, shortened: as §1
in vitro [10] = details: rat, liver microsomes

Structure (SMILES) | Ki (P2X purinoceptor 7 [1]) | efflux ratio [2] | Ki (P2X purinoceptor 7 [3]) | IC50 (P2X purinoceptor 7 [4]) | CLint scaled at 1 h, 1 µM (in vitro [5]) | Ki (P2X purinoceptor 7 [6]) | IC50 (THP-1) | IC50 (P2X purinoceptor 7 [7]) | Papp A:B [8] | IC50 (P2X purinoceptor 7 [9]) | CLint scaled at 1 h, 1 µM (in vitro [10])
FC(F)(F)c1cccc(-c2nnnn2Cc2cccnc2)c1Cl | 16 nM | 0.77 | 48 nM | 57 nM | 75 mL/min/kg | 7.4 nM | 140 nM | 300 nM | 40 ×10⁻⁶ cm/s | 71 nM | 417 mL/min/kg
O=C(NCC12CC3CC(CC(C3)C1)C2)c1cc(CCCNCCCO)ccc1Cl [AZD9056] | 130 nM | 17 |  | 3.5 nM | 20 mL/min/kg | 15 nM |  | 1700 nM | 0.7 ×10⁻⁶ cm/s | 4.4 nM | 43.3 mL/min/kg
O=C(NCC1(O)CCC(F)(F)CC1)c1cc(-c2ncc(F)cn2)ccc1Cl | 4800 nM |  |  |  | 7.83 mL/min/kg |  |  | > 10000 nM | 18 ×10⁻⁶ cm/s | 5500 nM | 53.3 mL/min/kg
O=C(NCC1CCCCCC1)c1cn(CCO)c2ccccc12 |  | 0.7 |  | 72 nM | 883 mL/min/kg |  |  | 240 nM | 5.9 ×10⁻⁶ cm/s | 1500 nM | 533 mL/min/kg
Clc1cccc(-c2nnnn2Cc2cccnc2)c1Cl | 200 nM |  |  | 2100 nM | 16.7 mL/min/kg | 68 nM |  | 2900 nM |  | 910 nM | 767 mL/min/kg
O=C(NCC1(N2CCN(c3ccccc3)CC2)CCOCC1)c1cccnc1Sc1ccccc1 | 98 nM | 1.1 |  | 35 nM | 283 mL/min/kg |  |  | 0.65 nM | 11 ×10⁻⁶ cm/s | 4.7 nM | 433 mL/min/kg
O=C(Cc1cccc(C(F)(F)F)c1Cl)NC1COc2ncccc21 (stereo not given) |  | 0.83 | 100 nM | 5.5 nM | 26.7 mL/min/kg | 5.6 nM | 27 nM | 320 nM | 25 ×10⁻⁶ cm/s | 260 nM | 85 mL/min/kg
C[C@H](N/C(=N/C#N)Nc1cccc2ncccc12)c1ccccc1 | 3.9 nM |  |  |  | 23.3 mL/min/kg |  | 15 nM |  | 9.3 ×10⁻⁶ cm/s | 6.1 nM | 71.7 mL/min/kg
COC[C@H](O)Cn1c(=O)cnn(-c2ccc(Cl)c(C(=O)NCC3(O)CCCCCC3)c2)c1=O [CE-224535] |  |  |  | 0.76 nM |  |  |  | 660 nM | 0.6 ×10⁻⁶ cm/s | 470 nM | 
CN1CCc2c(cccc2C(=O)NCC2(N3CCN(c4ccccc4)CC3)CCCCC2)C1 |  | 1.1 |  |  |  |  |  |  | 0.25 ×10⁻⁶ cm/s |  | 200 mL/min/kg
COc1ccc(CC(=O)NC(N/C(=N/C#N)Nc2cccc3ncccc23)C(C)(C)C)cc1OC (stereo not given) |  |  |  | 81 nM |  | 130 nM |  | 250 nM | 0.2 ×10⁻⁶ cm/s |  | 
CN1C(=O)CC[C@H]1C(=O)NCc1cccc(C(F)(F)F)c1Cl [GSK1482160] | 510 nM | 0.72 |  | 20 nM | 5 mL/min/kg | 5.7 nM |  | 2300 nM | 20 ×10⁻⁶ cm/s | 1900 nM | 16.7 mL/min/kg
O=C(NC[C@@H](c1ccc(Cl)cc1)N1CCOCC1)c1sc(-c2ncccn2)nc1C(F)(F)F |  |  |  |  |  |  |  |  |  | 95 nM | 

Reference: ChEMBL document CHEMBL5055621, “Synthesis and Characterization of the Novel Rodent-Active and CNS-Penetrant P2X7 Receptor Antagonist Lu AF27139” (J Med Chem, 2021)
